Results gathered from unrelated publications.
Lines come from different studies, so protocols differ.
Target: Protein kinase C eta type (PRKCH, Homo sapiens, UniProt P24723)

Structure (SMILES)	assay	conditions	endpoint	value
CCN(CC)c1ccc(C2=NNC(=O)CC2C)cc1[N+](=O)[O-] (stereo not shown)	enzyme activity, inhibitor	10 µM	remaining activity	105%
CC(C)(O)c1cncc(-c2nc3ccc(F)cc3n2C2CC2)c1	cell-free assay, competition with immobilised ligand	1 µM	remaining binding	98%
Cc1ccc(NC(=O)c2ccc(C)c(C(F)(F)F)c2)cc1C#Cc1nn(C2CCC(O)CC2)c2ncnc(N)c12 (stereo not shown)	cell-free assay	10 µM	remaining signal	72%
CC(C)CC(=O)N1CCc2nc(-c3ccc(Br)cc3)nc(N(C)Cc3ccccc3)c2C1	cell-free assay, competition with immobilised ligand	0.1 µM	remaining binding	94%
Cn1cnc(Br)c1C1=CN(c2ncnc3[nH]cnc23)CCS1	enzyme activity, inhibitor, radiometric	50 nM	inhibition	29.7%
CN(c1ccnc(CNc2nc(Nc3ccc4c(c3)CC(=O)N4)ncc2C(F)(F)F)n1)S(C)(=O)=O	cell-free assay, competition with immobilised ligand	1 µM	remaining binding	100%
CC(C)c1ccc(NC(=O)c2cccs2)c(-c2nc3ccccc3[nH]c2=O)c1	enzyme activity, inhibitor	1 µM	activity vs control	108%
CCS(=O)(=O)c1cc2cc(C[C@](O)(CC(C)(C)c3ccc(F)cc3C(N)=O)C(F)(F)F)[nH]c2cn1	cell-free assay, competition with immobilised ligand	1 µM	remaining binding	94%
COc1cc(-c2cc(-c3ccc(N4CCNCC4)cc3)cnc2C)cc(OC)c1OC	enzyme activity, inhibitor	0.1 µM	inhibition	2%
Cc1cc(NC(=O)c2cccc3cc(-c4cccc5[nH]nc(N)c45)ccc23)ccc1F	enzyme activity, inhibitor	0.1 µM	activity vs control	109%
CNC(=O)c1ccc(Nc2ncc(C(F)(F)F)c(NCc3nccnc3N(C)S(C)(=O)=O)n2)cc1	cell-free assay, competition with immobilised ligand	0.1 µM	remaining binding	86%
Cc1ccc(C(=O)Nc2ccc(CN3CCN(C)CC3)c(C(F)(F)F)c2)cc1C#Cc1cnc2cccnn12	enzyme activity	23.5 nM	remaining activity	91%
CNC(=O)c1cc(Oc2ccc(NC(=O)Nc3ccc(Cl)c(C(F)(F)F)c3)cc2)ccn1	enzyme activity, inhibitor	10 µM	inhibition	0%
CCCOc1ccc([C@H]2[C@H](C(=O)O)[C@@H](c3ccc4c(c3)OCO4)CN2CC(=O)Nc2c(CC)cccc2CC)cc1	cell-free assay, competition with immobilised ligand	1 µM	remaining binding	100%
O=C(Nc1cnn(-c2csc(C(=O)NC3COC3)c2)c1)Nc1ccccc1Cl	enzyme activity, inhibitor	5 µM	remaining activity	103%
CC/C(=N\NC(=O)NCc1cccc(O)c1)c1ccc(O)c(C)c1O	enzyme activity, inhibitor	0.1 µM	inhibition	44.8%
COc1cc2ncnc(Nc3ccc(Oc4ccccc4)c(C)c3C)c2cc1OC	enzyme activity, inhibitor	1 µM	inhibition	5%
Cn1cncc1C1=CN(c2ncnc3[nH]cnc23)CCS1	enzyme activity, inhibitor, radiometric	50 nM	inhibition	15.8%
Cc1ccc(C(=O)NCc2ccsc2)cc1C#Cc1cn(C(C)C)c2ncnc(N)c12	enzyme activity, inhibitor	1 µM	activity vs control	118%
